# The entries come from a sample that favours hits as a whole.
# HCT116 bCat-KO: beta-catenin-lacking colon tumor cell growth suppression. viability, % at 10 µM. HCT116 beta-catenin knockout viability, CellTiter-Glo, 60 h; hits give low values. 140,000 tested, 1.5% active. AID 818;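 active = viability at or under a set limit, the compound median less 4 SD, cut at about 6% in these data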;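 also: 0% = Hyamine 1622 control at 20 µM and 100% = untreated cell control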
# H69AR growth 86K: growth inhibitors of human H69AR lung tumor cells. H69AR lung tumor viability, ATP luminescence, 72 h; hits give low values. viability, % at 10 µM. 85,000 tested, 6% active. AID 598;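 active = viability at or below 40%; inactive = viability above 40%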;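 also: multidrug resistant small cell line overexpressing MRP-1 efflux transporter; 100% = mean luminescence of untreated control wells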
# HUVEC prolif 384: inhibitors of human endothelial cell proliferation. HUVEC proliferation, CellTiter-Glo luminescence, 72 h; hits give low values. viability, % at 10 µM (by protocol). 86,000 tested, 1.1% active. AID 648;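 active = viability at or below 30%; inactive = viability above 30%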;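 also: 100% = median luminescence of DMSO-only cell control wells on each plate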
# HCT116 PTEN-null: PTEN-deleted cell growth suppression; HCT116 PTEN-null viability, CellTiter-Glo, 60 h; hits give low values; viability, % at 10 µM; 140,000 tested, 1.2% active; AID 827;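 active = viability at or below a set limit, 4 SD under the median of all tested compounds, cut at about 3.7% in these data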;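 also: PTEN knockout HCT116 line with beta catenin targeted HCT116 as companion control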
# Fibroblast inh: blocks proliferation of human lung fibroblasts; LL 47 human lung fibroblast viability, ATP luminescence; hits give low values; viability, % at 10 µM; 85,000 tested, 1.1% active; AID 719;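 active = viability at or below 50% in the single dose screen; inactive = viability above 50%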;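 also: compound exposure lasted 72 h before the ATP readout; 100% = median luminescence of untreated cell-only wells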
#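 Material: human lung fibroblast line LL 47, low passage; Evaluation: viability percentage against median untreated-cell control; Buffer or medium: 15% FBS in IMEM; Incubation: 72 h compound exposure at 37 °C after overnight plating; Dosing: 0.1% DMSO in all compound wells; Measured by: CellTiter-Glo luminescence.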
# Numbers without * were called inactive; . = no result shown.
SMILES,HCT116 bCat-KO,H69AR growth 86K,HUVEC prolif 384,HCT116 PTEN-null,Fibroblast inh
CC(C)N1C/C(=C/c2cccnc2)C(=O)/C(=C/c2cccnc2)C1,52,.,.,58,.
CC1(C)Cc2c(C#N)c(SCC(=O)c3ccccc3)nc(N3CCOCC3)c2CO1,77,48,66,74,48*
C=CCc1cccc(/C=N/NC(=O)CCC(=O)Nc2ccc(C)cc2)c1O,7,.,.,5,.
CC1C/C(=C/c2cccn2C)C(=O)/C(=C/c2cccn2C)C1 (stereo not drawn),3.8*,89,88,11,91
O=C(Nc1ccccc1)Nc1nnc(CSCc2ccccc2Cl)s1,37,.,.,38,.
CCC1(C)N=C(c2ccc3c(c2)OCO3)CC(c2ccccc2O)N1 (stereo not drawn),51,2.1*,25*,64,54
CC1=CC(C)(C)Nc2ccc(OC(=O)c3ccco3)cc21,1.6*,.,.,1.3*,.
CCOC(=O)c1c(C)oc2c1c(C=NCC1CCCO1)c(O)c1ccccc12 (stereo not drawn),70,26*,88,70,98
O=C(COc1cccnc1[N+](=O)[O-])Nc1ccc2c(c1)OC(F)(F)O2,93,.,.,103,.
O=c1cc(N2CCN(c3ccc(F)cc3)CC2)[nH]c(=O)n1C1CCCCC1,72,35*,60,66,84
CCc1[nH]nc2c1C(c1ccsc1)C(C#N)=C(N)O2 (stereo not drawn),82,61,82,96,98
Cc1nn2c(N3CCN(C(=O)c4ccco4)CC3)cc(C(C)(C)C)nc2c1-c1ccccc1,3.8*,100,73,7,87
Cc1cc(C)c[n+](C2=C([O-])c3ccccc3C(=O)/C2=N\S(=O)(=O)c2cccs2)c1,33,.,.,41,.
C=CCNC(=O)c1ccccc1NC(=O)c1ccccc1C,0.8*,83,97,1.0*,96
C=C(C)COc1ccc(-c2[nH]ncc2-c2ccccc2)c(O)c1,73,39*,38,63,94
Cc1ccc(-n2c(Cc3cccs3)nnc2SCC(=O)Nc2ccc(F)c(F)c2)cc1,78,77,86,80,4.0*
N#Cc1ccc2ccn(CC(=O)NCc3ccccc3)c2c1,26,36*,75,25,92
O=C(NCCC1=CCCCC1)c1coc(=O)c(Br)c1,1.1*,.,.,1.0*,.
O=C(CSCc1ccc(Cl)cc1)Nc1ccc(S(=O)(=O)N2CCOCC2)cc1,86,.,.,90,.
Cc1ccc(-n2c(SCC(=O)NCc3ccco3)nc3sc(C)c(C)c3c2=O)cc1,86,36*,57,87,90
CCCCNS(=O)(=O)c1ccc(NC(=O)C(Sc2ccccc2)c2ccccc2)cc1 (stereo not drawn),26,.,.,16,.
COc1cc(/C=N/N=C(/N)c2nonc2N)cc(Br)c1OCc1ccccc1C,21,61,51,22,52
Cc1cc(C(=O)COC(=O)c2ccc(CO)cc2)c(C)n1CC1COc2ccccc2O1 (stereo not drawn),74,.,.,65,.
COc1cccc(C2C(C(=O)Nc3ccccc3)=C(C)N=c3s/c(=C/c4ccc(OCC(=O)O)cc4)c(=O)n32)c1 (stereo not drawn),101,.,.,102,.
O=[N+]([O-])c1ccc(NC(=S)NCCc2ccc(Cl)cc2)cc1,3.5*,.,.,2.9*,.
SMILES,HCT116 bCat-KO,H69AR growth 86K,HUVEC prolif 384,HCT116 PTEN-null,Fibroblast inh
CCCn1c(NC(=O)c2ccc(C)cc2)nc2ccccc21,26,52,87,37,67
COc1ccc(C(=O)NCCCN2CCOCC2)cc1OC,116,86,97,91,98
CCCCCn1c(CN2CCN(c3cc(Cl)ccc3C)CC2)nc2c1c(=O)[nH]c(=O)n2C,7,3.5*,28*,10,87
Cc1ccccc1-n1ncc2c([N+](=O)[O-])cc([N+](=O)[O-])cc21,30,25*,6.3*,45,65
CC(=C/c1ccco1)/C=N/NC(=O)CSc1nnc(SCc2ccc(C)cc2)s1,106,.,.,100,.
CC(C)(C)CC(=O)NCCCCCCNC(=O)CC(C)(C)C,99,.,.,99,.
COC(=O)c1cc(=O)n(CCc2ccccc2F)c(=Nc2ccc(F)c(Cl)c2)s1,8,1.5*,8.9*,11,16*
CCOC(=O)C1=C(c2ccccc2)N=c2s/c(=C\c3cccc(O)c3)c(=O)n2C1c1cccs1 (stereo not drawn),1.5*,.,.,1.5*,.
Cc1ccc(Nc2nnc(SCC(=O)Nc3cccnc3Cl)s2)cc1C,73,.,.,78,.
COCCOC(=O)c1c(C)oc2ccc(O)c(CN3CCC(C)CC3)c12,79,87,92,73,95
Cn1c(NCc2cccs2)nc2ccccc21,83,93,82,97,94
COC(=O)c1ccc2c(c1)N(Cc1nc(-c3cccc(Cl)c3)oc1C)C(=O)C1CCCN21 (stereo not drawn),.,68,83,.,85
CCCn1c(NC(=S)Nc2ccccc2)nc2ccccc21,86,.,.,83,.
COc1cc2c(cc1NC(=O)Cn1cnc3c1c(=O)n(C)c(=O)n3C)oc1ccccc12,72,8.1*,76,81,86
CN(C(=O)c1cccc(Nc2ccc(-c3ccc4c(c3)OCCO4)nn2)c1)C1CCCCC1,52,17*,51,41,107
O=c1cc(CO)oc(C(Nc2ccccn2)c2cccc(F)c2)c1O (stereo not drawn),102,91,102,113,97
CC(C)(C)SCCNC(=O)/C=C/c1cccc([N+](=O)[O-])c1,91,.,.,92,.
COc1ccccc1Nc1nc(N)nc(CSc2ncccn2)n1,99,87,89,104,101
O=C(CSc1nnc(-c2ccc(F)cc2)c2ccccc12)Nc1ccccc1Cl,67,.,.,69,.
Cc1ccc(NCCC#N)cc1C,92,.,.,96,.
N#Cc1c(-c2ccco2)cc(-c2ccccn2)nc1N,88,35*,86,88,88
N#CC(C#N)=C1C=CC=CN1/C(=C\c1ccco1)C(=O)c1ccc(-c2ccccc2)cc1,1.7*,.,.,1.5*,.
C=CCn1c(COc2ccccc2F)nnc1SCCN1C(=O)c2ccccc2C1=O,95,.,.,98,.
NC1=NC2(CCCCC2)N=C(Nc2ccc(F)cc2F)N1,107,.,.,94,.
CCN(CC)S(=O)(=O)c1ccc(-c2nnc(SCC(=O)Nc3ccc4c(c3)OCO4)o2)cc1,98,32*,64,105,96
SMILES,HCT116 bCat-KO,H69AR growth 86K,HUVEC prolif 384,HCT116 PTEN-null,Fibroblast inh
CCOC(=O)CNS(=O)(=O)c1cc(-c2n[nH]c(=O)c3ccccc23)ccc1C,88,87,99,97,102
Cc1ccc(-c2cc3c(nn2)-c2ccccc2C3=O)cc1,.,12*,58,.,47*
Cc1cc(-n2nc(C)cc2C)n2nc(C)c(-c3ccc(Cl)cc3)c2n1,16,44,83,22,46*
C=CCc1ccc(OCC(O)CN2CCC(Cc3ccccc3)CC2)c(OC)c1 (stereo not drawn),22,21*,14*,29,85
CC(C)Cc1ccc(C(C)C(=O)OCC(=O)c2c[nH]c3ccccc23)cc1 (stereo not drawn),70,39*,84,77,98
Cc1cccc(C(=O)O/N=C(\N)Cc2ccc([N+](=O)[O-])cc2)c1,71,3.6*,59,77,91
